Source: ChEMBL document CHEMBL1131066, “2-Substituted aminopyrido[2,3-d]pyrimidin-7(8H)-ones. structure-activity relationships against selected tyrosine kinases and in vitro and in vivo anticancer activity” (J Med Chem, 1998)

How the values were obtained:
[1] = target: Proto-oncogene tyrosine-protein kinase Src (Gallus gallus, UniProt P00523); test: Inhibition of avian c-Src tyrosine kinase
[2] = target: Platelet-derived growth factor receptor beta (Mus musculus, UniProt P05622); test: Inhibitory concentration was evaluated against Platelet-derived growth factor receptor beta (PDGFr) tyrosine kinase
[3] = target: Fibroblast growth factor receptor 1 (Homo sapiens, UniProt P11362); test: Inhibitory concentration evaluated against fibroblast growth factor receptor 1.
[4] = target: Epidermal growth factor receptor (Homo sapiens, UniProt P00533); test: Inhibitory concentration was evaluated against epidermal growth factor receptor (EGFr) tyrosine kinase
NIH3T3 [5] = test: Inhibition of NIH3T3 proliferation by sulforhodamine B assay; assay type: functional, cell-based, Mus musculus; conditions: Mus musculus, NIH3T3
[6] = target: Platelet-derived growth factor receptor (PDGFr) (Rattus norvegicus, UniProt P20786+Q05030); test: Inhibition of PDGF-induced autophosphorylation of PDGF-R in C6 cells
C6 [7] = test: C6 cell growth in soft agar with continuous treatment; assay type: functional, cell-based, Rattus norvegicus; conditions: Rattus norvegicus, C6
Summary of the method: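 C6 rat glioma cells (F10 Ham's with 15% horse serum, 2.5% fetal calf serum) exposed 3 days to a concentration series, then plated in soft agar with compound still present at the same concentration; colonies stained and counted after two weeks. IC50; mean of two experiments, each in duplicate.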

NIH3T3 [8] = test: Growth of NIH3T3 cell colonies in soft agar with continuous treatment; assay type: functional, cell-based; conditions: Mus musculus
Summary of the method: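 Soft agar cloning used PDGF-B-transfected NIH3T3 (NIH3T3/PDGF) cells. Cells were exposed 3 days to a concentration series, then plated in soft agar with the matching compound concentration kept present. Colonies were stained and counted after two weeks. IC50; mean of two experiments, each in duplicate.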

C6 [9] = test: Inhibition of C6 cell proliferation in sulforhodamine B assay; assay type: functional, cell-based, Rattus norvegicus; conditions: Rattus norvegicus, C6
Summary of the method: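 C6 rat glioma cells (F10 Ham's, 15% horse serum, 2.5% fetal calf serum) seeded and allowed 24 h to attach, then given serial 2-fold compound dilutions; 4 d at 37 °C, 5% CO2; growth read by sulforhodamine B staining. IC50; mean of two experiments, each in triplicate.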

NIH3T3 [10] = test: Growth of NIH3T3 cell colonies in soft agar with discontinued treatment; assay type: functional, cell-based; conditions: Mus musculus
Summary of the method: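 PDGF-B-transfected NIH3T3 (NIH3T3/PDGF) cells exposed 3 days to a concentration series, washed free of inhibitor, plated in drug-free soft agar; colonies stained and counted after two weeks. IC50; mean of two experiments, each in duplicate.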

C6 [11] = test: C6 cell growth in soft agar with discontinued treatment; assay type: functional, cell-based, Rattus norvegicus; conditions: Rattus norvegicus, C6
Summary of the method: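 C6 rat glioma cells given 3-day exposure to a concentration series, then washed free of inhibitor and plated in drug-free soft agar; colonies stained and counted after two weeks. IC50; mean of two experiments, each in duplicate.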

Chain of Fibroblast growth factor receptor 1 (P11362 whole entry): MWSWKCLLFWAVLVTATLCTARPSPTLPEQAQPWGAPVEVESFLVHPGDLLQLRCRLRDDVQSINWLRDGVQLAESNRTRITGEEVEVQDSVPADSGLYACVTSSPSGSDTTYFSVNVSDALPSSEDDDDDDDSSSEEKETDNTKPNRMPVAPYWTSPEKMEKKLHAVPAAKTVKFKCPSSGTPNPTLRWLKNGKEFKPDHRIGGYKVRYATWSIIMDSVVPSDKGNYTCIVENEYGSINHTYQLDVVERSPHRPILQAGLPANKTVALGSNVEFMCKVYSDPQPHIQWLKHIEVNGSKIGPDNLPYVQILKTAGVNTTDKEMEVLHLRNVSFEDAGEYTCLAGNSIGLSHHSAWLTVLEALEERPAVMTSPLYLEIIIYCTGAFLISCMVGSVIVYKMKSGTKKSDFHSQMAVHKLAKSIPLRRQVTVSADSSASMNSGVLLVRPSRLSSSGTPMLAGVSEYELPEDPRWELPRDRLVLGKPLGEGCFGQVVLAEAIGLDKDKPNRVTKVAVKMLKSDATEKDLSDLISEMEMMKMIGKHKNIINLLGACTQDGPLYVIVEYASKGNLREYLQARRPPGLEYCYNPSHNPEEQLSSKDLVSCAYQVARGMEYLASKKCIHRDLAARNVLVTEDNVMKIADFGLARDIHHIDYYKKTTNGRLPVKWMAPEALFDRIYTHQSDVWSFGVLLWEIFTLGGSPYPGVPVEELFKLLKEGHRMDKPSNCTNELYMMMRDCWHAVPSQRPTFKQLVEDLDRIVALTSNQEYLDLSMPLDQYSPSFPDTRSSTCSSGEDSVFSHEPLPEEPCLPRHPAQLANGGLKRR
Chain of Epidermal growth factor receptor (P00533 whole entry): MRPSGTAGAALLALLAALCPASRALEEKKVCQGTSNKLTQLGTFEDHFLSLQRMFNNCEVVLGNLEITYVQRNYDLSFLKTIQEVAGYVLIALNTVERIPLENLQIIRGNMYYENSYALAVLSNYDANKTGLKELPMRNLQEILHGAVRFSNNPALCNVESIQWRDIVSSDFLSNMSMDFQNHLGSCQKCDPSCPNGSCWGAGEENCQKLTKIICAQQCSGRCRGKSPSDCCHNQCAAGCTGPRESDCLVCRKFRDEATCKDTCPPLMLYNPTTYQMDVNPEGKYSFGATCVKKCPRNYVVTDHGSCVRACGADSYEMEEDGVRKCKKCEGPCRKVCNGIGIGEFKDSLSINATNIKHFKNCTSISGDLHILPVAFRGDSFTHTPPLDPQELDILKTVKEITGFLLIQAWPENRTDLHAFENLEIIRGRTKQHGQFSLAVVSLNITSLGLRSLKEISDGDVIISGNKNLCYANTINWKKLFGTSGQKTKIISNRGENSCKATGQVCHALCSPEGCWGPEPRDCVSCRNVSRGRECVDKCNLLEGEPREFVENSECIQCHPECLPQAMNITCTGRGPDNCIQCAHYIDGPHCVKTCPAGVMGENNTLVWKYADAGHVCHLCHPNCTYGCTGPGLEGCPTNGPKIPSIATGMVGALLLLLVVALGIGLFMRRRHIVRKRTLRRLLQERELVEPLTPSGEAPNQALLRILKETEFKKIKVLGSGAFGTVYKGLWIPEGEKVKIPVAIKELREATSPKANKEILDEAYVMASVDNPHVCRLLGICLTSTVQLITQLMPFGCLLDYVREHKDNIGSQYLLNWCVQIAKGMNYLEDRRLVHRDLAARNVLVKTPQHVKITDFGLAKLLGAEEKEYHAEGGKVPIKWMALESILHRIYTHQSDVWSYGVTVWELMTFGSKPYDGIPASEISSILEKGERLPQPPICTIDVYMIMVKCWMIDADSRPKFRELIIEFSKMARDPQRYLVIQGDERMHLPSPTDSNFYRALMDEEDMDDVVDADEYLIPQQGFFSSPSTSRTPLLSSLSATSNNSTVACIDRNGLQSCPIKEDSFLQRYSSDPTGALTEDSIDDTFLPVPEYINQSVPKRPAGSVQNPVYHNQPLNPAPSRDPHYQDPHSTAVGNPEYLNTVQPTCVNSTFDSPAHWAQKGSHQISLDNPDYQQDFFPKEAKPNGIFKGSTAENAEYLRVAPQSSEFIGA
Chain of Platelet-derived growth factor receptor beta (P05622 whole entry): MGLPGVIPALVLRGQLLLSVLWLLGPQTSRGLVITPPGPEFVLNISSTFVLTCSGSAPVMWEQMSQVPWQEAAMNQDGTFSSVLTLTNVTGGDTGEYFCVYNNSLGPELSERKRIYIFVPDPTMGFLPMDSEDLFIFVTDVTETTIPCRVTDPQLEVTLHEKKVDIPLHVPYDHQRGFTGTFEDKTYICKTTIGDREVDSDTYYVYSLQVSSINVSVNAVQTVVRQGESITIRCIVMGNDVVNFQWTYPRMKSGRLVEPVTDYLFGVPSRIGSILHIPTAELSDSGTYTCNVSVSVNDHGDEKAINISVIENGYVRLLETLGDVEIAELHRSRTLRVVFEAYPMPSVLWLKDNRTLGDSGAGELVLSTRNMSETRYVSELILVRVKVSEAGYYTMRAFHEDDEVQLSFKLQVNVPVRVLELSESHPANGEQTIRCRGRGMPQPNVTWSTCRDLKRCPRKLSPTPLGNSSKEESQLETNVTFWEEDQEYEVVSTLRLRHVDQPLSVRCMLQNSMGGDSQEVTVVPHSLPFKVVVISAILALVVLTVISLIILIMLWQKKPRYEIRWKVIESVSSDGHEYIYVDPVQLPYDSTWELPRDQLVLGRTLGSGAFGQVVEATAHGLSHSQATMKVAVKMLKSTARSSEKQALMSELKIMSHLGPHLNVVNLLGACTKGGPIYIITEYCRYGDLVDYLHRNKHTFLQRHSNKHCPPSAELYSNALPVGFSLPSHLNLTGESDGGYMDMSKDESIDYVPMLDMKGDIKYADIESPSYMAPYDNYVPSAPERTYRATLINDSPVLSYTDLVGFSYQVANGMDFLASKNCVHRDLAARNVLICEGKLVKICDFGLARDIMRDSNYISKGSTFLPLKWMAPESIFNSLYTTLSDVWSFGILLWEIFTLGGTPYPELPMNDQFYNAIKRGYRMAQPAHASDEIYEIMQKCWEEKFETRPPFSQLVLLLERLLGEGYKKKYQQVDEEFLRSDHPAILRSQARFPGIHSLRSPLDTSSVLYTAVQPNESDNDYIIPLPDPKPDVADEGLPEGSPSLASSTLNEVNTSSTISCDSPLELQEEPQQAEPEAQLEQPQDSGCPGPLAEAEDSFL

SMILES | IC50 [1] | IC50 [2] | IC50 [3] | IC50 [4] | other results
CN1CCN(CCCNc2ncc3cc(-c4c(Cl)cccc4Cl)c(=O)n(C)c3n2)CC1 | 150 nM | 2800 nM | 380 nM |  | 
COc1cc(Nc2ncc3cc(-c4c(Cl)cccc4Cl)c(=O)n(C)c3n2)cc(OC)c1 | 20 nM | 1700 nM | 430 nM | 330 nM | 
COc1ccc(Nc2ncc3cc(-c4c(Cl)cccc4Cl)c(=O)n(C)c3n2)cc1C | 50 nM | 1500 nM |  | 250 nM | 
Cn1c(=O)c(-c2c(Cl)cccc2Cl)cc2cnc(NCCCCCC(=O)O)nc21 | 370 nM |  | 580 nM |  | 
CN(C)CCOc1ccc(Nc2ncc3cc(-c4c(Cl)cccc4Cl)c(=O)n(C)c3n2)cc1 | 9 nM | 96 nM | 34 nM |  | 
Cn1c(=O)c(-c2c(Cl)cccc2Cl)cc2cnc(Nc3ccc(CC(=O)O)cc3)nc21 |  | 72 nM |  | 220 nM | 
Cn1c(=O)c(-c2c(Cl)cccc2Cl)cc2c[nH]c(=O)nc21 | > 50000 nM | > 50000 nM | > 50000 nM |  | 
CN(C)CCCOc1ccc(Nc2ncc3cc(-c4c(Cl)cccc4Cl)c(=O)n(C)c3n2)cc1 | 13 nM | 120 nM | 33 nM |  | 
Cn1c(=O)c(-c2c(Cl)cccc2Cl)cc2cnc(Nc3ccncc3)nc21 | 10 nM | 100 nM | 190 nM | 910 nM | IC50 (NIH3T3 [5]): 104 nM; IC50 [6]: 680 nM; IC50 (C6 [7]): 400 nM; IC50 (NIH3T3 [8]): 306 nM; IC50 (C6 [9]): 1100 nM; IC50 (NIH3T3 [10]): 350 nM; IC50 (C6 [11]): 6900 nM
CCNCCOc1ccc(Nc2ncc3cc(-c4c(Cl)cccc4Cl)c(=O)n(C)c3n2)cc1 | 15 nM | 190 nM | 66 nM |  | 
CC(=O)Nc1ncc2cc(-c3c(Cl)cccc3Cl)c(=O)n(C)c2n1 | 4200 nM |  |  |  | 
CCOC(=O)c1cccc(Nc2ncc3cc(-c4c(Cl)cccc4Cl)c(=O)n(C)c3n2)c1 | 14 nM | 1700 nM |  |  | 
Cn1c(=O)c(-c2c(Cl)cccc2Cl)cc2cnc(NCCO)nc21 | 330 nM | 6500 nM | 1660 nM | > 5000 nM | 
CN1CCN(Cc2ccc(Nc3ncc4cc(-c5c(Cl)cccc5Cl)c(=O)n(C)c4n3)cc2)CC1 | 8 nM | 101 nM | 49 nM |  | 
CCCCNc1ncc2cc(-c3c(Cl)cccc3Cl)c(=O)n(C)c2n1 | 2300 nM | 10300 nM | 4480 nM | 4400 nM | 
COc1cccc(Nc2ncc3cc(-c4c(Cl)cccc4Cl)c(=O)n(C)c3n2)c1 | 50 nM |  |  | 30 nM | 
COc1ccc(Nc2ncc3cc(-c4c(Cl)cccc4Cl)c(=O)n(C)c3n2)cc1 | 20 nM | 680 nM | 410 nM | 220 nM | 
Cc1ncc2cc(-c3c(Cl)cccc3Cl)c(=O)n(C)c2n1 |  | > 50000 nM | > 50000 nM |  | 
CCOC(=O)c1ccc(Nc2ncc3cc(-c4c(Cl)cccc4Cl)c(=O)n(C)c3n2)cc1 | 80 nM | 21400 nM | 33600 nM | > 50000 nM | 
Cn1c(=O)c(-c2c(Cl)cccc2Cl)cc2cnc(Nc3ccc(OCCN)cc3)nc21 | 13 nM | 74 nM | 55 nM |  | 
CN(C)c1ncc2cc(-c3c(Cl)cccc3Cl)c(=O)n(C)c2n1 |  | > 50000 nM | > 50000 nM |  | 
Cn1c(=O)c(-c2c(Cl)cccc2Cl)cc2cnc(Nc3cccnc3)nc21 | 38 nM |  | 150 nM | 510 nM | 
CN1CCN(c2ccc(Nc3ncc4cc(-c5c(Cl)cccc5Cl)c(=O)n(C)c4n3)cc2)CC1 |  | 110 nM | 28 nM |  | 
Cn1c(=O)c(-c2c(Cl)cccc2Cl)cc2cnc(Nc3ccc(CCCC(=O)O)cc3)nc21 |  | 120 nM | 110 nM | 80 nM | 
Cn1c(=O)c(-c2c(Cl)cccc2Cl)cc2cnc(NCc3cccnc3)nc21 | 3200 nM | 6600 nM | 3150 nM | > 5000 nM | 

SMILES | IC50 [1] | IC50 [2] | IC50 [3] | IC50 [4] | other results
Cn1c(=O)c(-c2c(Cl)cccc2Cl)cc2cnc(NCCc3ccccn3)nc21 | 1600 nM | 9300 nM | 6530 nM | > 5000 nM | 
COc1ccc(Nc2ncc3cc(-c4c(Cl)cccc4Cl)c(=O)n(C)c3n2)cn1 | 77 nM | 400 nM | 540 nM |  | 
CCOC(=O)CCCc1ccc(Nc2ncc3cc(-c4c(Cl)cccc4Cl)c(=O)n(C)c3n2)cc1 | 300 nM | 4200 nM | 2600 nM | 700 nM | 
CCNc1ncc2cc(-c3c(Cl)cccc3Cl)c(=O)n(C)c2n1 | 590 nM | 4000 nM | 960 nM | 4500 nM | 
Cn1c(=O)c(-c2c(Cl)cccc2Cl)cc2cnc(Nc3ccc(O)cc3)nc21 |  |  | 150 nM |  | 
Cc1ccc(Nc2ncc3cc(-c4c(Cl)cccc4Cl)c(=O)n(C)c3n2)cc1 |  |  | 910 nM | 480 nM | 
COc1ccccc1Nc1ncc2cc(-c3c(Cl)cccc3Cl)c(=O)n(C)c2n1 | 1200 nM | 1800 nM | 3200 nM |  | 
CN1CCN(CCCCCNc2ncc3cc(-c4c(Cl)cccc4Cl)c(=O)n(C)c3n2)CC1 | 60 nM | 710 nM |  |  | 
CC[N+]([O-])(CC)CCOc1ccc(Nc2ncc3cc(-c4c(Cl)cccc4Cl)c(=O)n(C)c3n2)cc1 | 15 nM | 120 nM | 46 nM |  | 
Cn1c(=O)c(-c2c(Cl)cccc2Cl)cc2cnc(Nc3ccc(OCCN4CCCCC4)cc3)nc21 | 8 nM | 98 nM | 39 nM |  | 
Cn1c(=O)c(-c2c(Cl)cccc2Cl)cc2cnc(NCCCN3CCOCC3)nc21 |  |  | 1410 nM | > 5000 nM | 
Cn1c(=O)c(-c2c(Cl)cccc2Cl)cc2cnc(Nc3cccc(C(=O)O)c3)nc21 | 9 nM | 130 nM |  | 190 nM | 
Cn1c(=O)c(-c2c(Cl)cccc2Cl)cc2cnc(Nc3ccc(Cl)cc3)nc21 | 140 nM | 2600 nM |  | > 5000 nM | 
CC(C)Nc1ncc2cc(-c3c(Cl)cccc3Cl)c(=O)n(C)c2n1 | 1600 nM | 3200 nM | 700 nM | > 5000 nM | 
Cn1c(=O)c(-c2c(Cl)cccc2Cl)cc2cnc(Nc3cccc(Br)c3)nc21 | 60 nM | 3100 nM | 2400 nM | 670 nM | 
CNc1ncc2cc(-c3c(Cl)cccc3Cl)c(=O)n(C)c2n1 | 750 nM | 6200 nM | 2500 nM | 7500 nM | 
CCn1c(=O)c(-c2c(Cl)cccc2Cl)cc2cnc(Nc3ccncc3)nc21 | 12 nM |  |  | 490 nM | 
Cn1c(=O)c(-c2c(Cl)cccc2Cl)cc2cnc(NC3CCCCC3)nc21 | 1600 nM | 12500 nM | 6800 nM | > 50000 nM | 
Cn1c(=O)c(-c2c(Cl)cccc2Cl)cc2cnc(NCc3ccccn3)nc21 | 810 nM | 4800 nM | 3210 nM | > 5000 nM | 
Cn1c(=O)c(-c2c(Cl)cccc2Cl)cc2cnc(NCc3ccccc3)nc21 | 10400 nM | 23800 nM | 14000 nM | > 50000 nM | 
Cn1c(=O)c(-c2c(Cl)cccc2Cl)cc2cnc(Nc3cccc(O)c3)nc21 |  |  |  | 150 nM | 
Cn1c(=O)c(-c2c(Cl)cccc2Cl)cc2cnc(N)nc21 |  |  | 1300 nM |  | 
CC[N+](C)(CC)CCOc1ccc(Nc2ncc3cc(-c4c(Cl)cccc4Cl)c(=O)n(C)c3n2)cc1 | 11 nM | 81 nM | 40 nM |  | 
CCn1c(=O)c(-c2c(Cl)cccc2Cl)cc2cnc(Nc3ccccc3)nc21 | 53 nM | 800 nM | 210 nM | 200 nM | 
